hERG rescue: hERG rescue from dofetilide block, primary screen, cell-based, CHO-hERG, FluxOR thallium flux, dofetilide IC70; Voltage-gated inwardly rectifying potassium channel KCNH2 (Homo sapiens), Q12809; dofetilide IC70 present; activation (rescue from dofetilide block), less the hit threshold, % at 10 µM; 310,000 compounds, 0.51% hits;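 active = activation above the mean of controls blocked by dofetilide plus 5 SD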;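 note: thallium influx through hERG after potassium depolarization seen as dye fluorescence rise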
Cl transport mod: KCC2 cotransporter modulators, thallium flux, primary screen, cell-based, HEK293 KCC2, FluoZin-2 fluorescence, MLSMR | KCC2 cells, thallium flux FluoZin-2 fluorescence | AID 1456, 2008 | 190,000 compounds, 2.2% hits | B-score of Tl+ flux slope (higher = more flux/activation; lower = inhibition) at 10 µM;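 active = thallium flux slope and its plate-corrected score both differing from the plate sample mean at a set confidence after two filtering rounds, in either direction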;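 note: slope of fluorescence scaled to starting intensity during 10 to 20 s after thallium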
KCNQ1 inh: inhibitors of human KCNQ1 channel, primary screen, cell-based, thallium flux, high-throughput; CHO-K1 KCNQ1, FluxOR thallium flux fluorescence; hits give high values; 310,000 compounds, 1.3% hits; Potassium voltage-gated channel subfamily KQT member 1 (Homo sapiens), P51787; B-score at 10 µM; AID 2642, 2010;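 active = compounds whose thallium flux B-score, printed positive for inhibition, exceeds three library SD while starting fluorescence stays within three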;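 note: channel opened by potassium depolarization with thallium stimulus after 20 min compound exposure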
KCNK3 inh: human KCNK3 channel inhibitors, primary screen, CHO cells, FluxOR thallium flux, B-score; Potassium channel subfamily K member 3 (Homo sapiens), O14649; FluxOR fluorescence; hits give low values; B-score at 10 µM; 340,000 compounds, 0.84% hits;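 active = B-score under library mean minus 4 SD, starting fluorescence ratio at most library mean plus 5 SD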;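 note: more negative B-score means stronger inhibition of thallium flux through KCNK3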
KCNK9 inh: KCNK9 potassium channel inhibitors, primary screen, HEK293 cells, thallium flux; Potassium channel subfamily K member 9 (Homo sapiens), Q9NPC2; FluxOR thallium flux fluorescence; hits give low values; B-score at 10 µM; 310,000 compounds, 1.2% hits;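 active = ratio B-score over 3 SD below the library mean, with starting fluorescence within 5 SD of its mean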;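 note: negative B-score means less thallium flux so channel inhibition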
KCNQ1 act: potentiators or activators of KCNQ1 channel, primary screen, cell-based, thallium flux, high-throughput; Potassium voltage-gated channel subfamily KQT member 1 (Homo sapiens), P51787; 310,000 compounds, 0.35% hits; CHO-K1 KCNQ1, thallium flux FluxOR fluorescence; hits give high values; B-score at 10 µM; AID 2648, 2010;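 active = fluorescence ratio B-score, a plate-corrected score, at least three library SD, with initial intensity B-score within 5 SD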
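Schedule – 37 °C overnight plating, 90-min dark dye load, 20-min compound pretreatment · System – stable KCNQ1 CHO-K1 line · Probe or stimulus – thallium- and potassium-containing depolarizing buffer · Measured by – kinetic FluxOR fluorescence, 10 s baseline plus 110 s post-stimulus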
KCNK9 inh conf: KCNK9 potassium channel inhibitors, confirmation, HEK293 cells, thallium flux, duplicate | inhibition, % at 10 µM | FluxOR thallium flux fluorescence | 4,900 compounds, 43% hits | shares compounds with KCNK9 inh | AID 492992, 2010;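 active = thallium signal inhibited by more than 5 SD of the compound-free buffer control wells, on both duplicate plates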;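 note: 0% = assay buffer control wells without compound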
Kir2-1 spec: mouse Kir2.1 channel inhibition, confirmation, selectivity assay for KCNK9 modulator project, cell-based, HEK293, thallium flux | inhibition, % at 10 µM | 4,900 compounds, 4% hits | AID 492993, 2010 | Kir2.1 cells, FluxOR thallium flux fluorescence | shares compounds with KCNK9 inh;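 active = thallium signal drop more than 5 SD beyond the mean of the no-compound control wells, seen in both duplicate plates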;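 note: signal is fluorescence rise after thallium addition divided by baseline fluorescence; plate controls were assay buffer only for no effect and full block by chlorpromazine control for full effect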
KCNK9 uninduced: thallium flux in non-induced HEK293 cells, confirmation, counter-screen for KCNK9 inhibitor project, cell-based, second counter screen, non-induced KCNK9-HEK293; FluxOR thallium flux; AID 492997, 2010; shares compounds with KCNK9 inh; 4,900 compounds, 40% hits; inhibition, % at 10 µM;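 active = thallium signal drop beyond 5 SD of the untreated control mean, on both duplicate plates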;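 note: plate controls were buffer only IC0 wells for no effect and SID17386958 at its maximal inhibitory level for full effect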
* hit, by the source's call. A selection: hits, their analogues and other compounds. The true share with any hit is near 4.1%.

OC(CSc1c(Cl)cccc1Cl)CN1CCN(c2ccc(F)cc2)CC1 (stereo not drawn) was read as hERG rescue -23, KCNQ1 inh inactive, KCNK3 inh inactive, KCNK9 inh inactive, KCNQ1 act inactive, KCNK9 inh conf inactive, Kir2-1 spec inactive and KCNK9 uninduced inactive.
Screening CC1CC(=O)N(CCc2ccccc2)C(=O)C1 returned KCNK3 inh inactive.
Screening CN1CCN(S(=O)(=O)c2ccc(N(C)Cc3c(F)cccc3Cl)nc2)CC1 returned KCNK3 inh inactive.
`CCC(C)(C)C1CCc2c(sc(NC(=O)c3ccccc3C(=O)O)c2C#N)C1` (stereo not drawn) gave hERG rescue 15*, Cl transport mod 0.92, KCNQ1 inh inactive, KCNK3 inh inactive, KCNK9 inh inactive, KCNQ1 act 9*, KCNK9 inh conf inactive, Kir2-1 spec inactive and KCNK9 uninduced inactive.
Screening Cn1c(=O)[nH]c(=O)c2c1[nH]c(=S)n2CCCc1ccccc1 returned hERG rescue -2, KCNQ1 inh inactive, KCNK3 inh inactive, KCNK9 inh inactive, KCNQ1 act inactive, KCNK9 inh conf inactive, Kir2-1 spec inactive and KCNK9 uninduced 28%*.
For COc1ccc(S(=O)(=O)Nc2c(C)nc3nc(C)[nH]n3c2=O)cc1 the results were hERG rescue -6, KCNQ1 inh inactive, KCNK3 inh inactive, KCNK9 inh inactive, KCNQ1 act inactive, KCNK9 inh conf inactive, Kir2-1 spec inactive and KCNK9 uninduced inactive.
`Cn1c(CCN2CCN(c3ccccn3)CC2)nc2cc(NS(=O)(=O)c3ccc(Cl)cc3)ccc21` gave hERG rescue -14, KCNQ1 inh inactive, KCNK3 inh inactive, KCNK9 inh inactive and KCNQ1 act inactive.
`COCC1CCCCN1C(=O)c1ccc(OC)c(OC2CCN(C(C)C)CC2)c1` (stereo not drawn) gave hERG rescue -8, KCNQ1 inh inactive, KCNK3 inh inactive, KCNK9 inh inactive and KCNQ1 act inactive.
`CN1CCN(C(=O)c2ccc(OCCOc3ccccc3)cc2)CC1` gave hERG rescue -8, KCNQ1 inh inactive, KCNK3 inh inactive, KCNK9 inh inactive and KCNQ1 act inactive.
For C/C(=N\NC(=O)Cc1ccc(Cl)cc1)c1cccnc1 the results were hERG rescue -5, KCNQ1 inh inactive, KCNK3 inh inactive, KCNK9 inh inactive and KCNQ1 act inactive.
`CCOC(=O)c1c(-c2ccccc2)csc1NC(=O)CCN1C(=O)c2ccccc2C1=O` gave hERG rescue -14, Cl transport mod 1.4, KCNQ1 inh inactive, KCNK3 inh inactive, KCNK9 inh inactive and KCNQ1 act inactive.

Source: PubChem
